Apaf1 inhib – inhibitors of human Apaf-1 apoptosome, primary screen, biochemical, DEVD-Rh110 fluorescence, uHTS. 0.71% of 330,000 active. reconstituted apoptosome caspase-3 activity. inhibition, % at 20 µM; active means inhibition of at least 40% at 20 µM
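Material: reconstituted apoptosome with Apaf-1, cytochrome c, caspase-9, procaspase-3, dATP. Technique: Rh110 fluorescence intensity. Buffer or medium: pH 7.5 Hepes buffer with CHAPS, BSA, DTT. Times: 30 min plus 50 min, RT.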
UBC13 polyUb – UBC13 polyubiquitin chain formation inhibitors, primary screen, biochemical, TR-FRET, uHTS | 0.47% of 330,000 active | AID 485273, 2010 | inhibition, % at 20 µM | Ubiquitin-conjugating enzyme E2 N (Homo sapiens), P61088; in the data active means inhibition above about 45%, passing the limit was not always enough
Target sequence (P61088 whole entry, looked up): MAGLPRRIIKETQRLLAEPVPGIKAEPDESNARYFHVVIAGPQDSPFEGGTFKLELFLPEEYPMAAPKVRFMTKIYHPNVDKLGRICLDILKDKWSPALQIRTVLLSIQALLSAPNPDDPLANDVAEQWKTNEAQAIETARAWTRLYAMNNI
Rin1-Abl PPI inh – inhibitors of Rin1-Abl protein binding, primary screen, biochemical, TR-FRET. Tyrosine-protein kinase ABL1 (Homo sapiens) + Ras and Rab interactor 1 (Homo sapiens), …. inhibition, % at 7.35 µM. 0.4% of 360,000 active. AID 588664, 2011; in the data active means inhibition above about 5%, passing the limit was not always enough
PAD4 FP inh – human PAD4 inhibitors, primary screen, biochemical, fluorescence polarization, 1536-well format | Protein-arginine deiminase type-4 (Homo sapiens), Q9UM07 | recombinant PAD4, RCA probe fluorescence polarization | inhibition, % at 6.36 µM | 0.41% of 330,000 active;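 active means percent inhibition above a cutoff equal to the mean of all tested compounds plus 3 SD, cut at about 15% in these data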
GSTO1 counter – inhibitors of recombinant GSTO1, primary screen, counter-screen for RBBP9 inhibitor project, biochemical, fluorescence polarization | inhibition, % at 5.96 µM | Glutathione S-transferase omega-1 (Homo sapiens), P78417 | AID 1974, 2009 | activity-based probe fluorescence polarization | 1.1% of 300,000 active;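 active means inhibition above the campaign mean inhibition plus 3 SD, cut at about 35% in these data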
Target sequence (P78417 whole entry, looked up): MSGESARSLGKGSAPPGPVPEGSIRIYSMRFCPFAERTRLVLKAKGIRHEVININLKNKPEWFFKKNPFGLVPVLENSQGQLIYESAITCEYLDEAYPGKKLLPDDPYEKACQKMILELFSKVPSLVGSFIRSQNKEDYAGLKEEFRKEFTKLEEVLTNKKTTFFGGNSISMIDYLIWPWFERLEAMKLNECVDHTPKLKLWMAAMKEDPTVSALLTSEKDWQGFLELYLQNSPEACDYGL
UBC9 SUMO inh – inhibitors of in vitro SUMOylation cascade, primary screen, biochemical, HTRF, uHTS. HTRF SUMOylation assay, SAE1/SAE2 + UBC9. inhibition, % at 35 µM. 0.36% of 290,000 active; in the data active means inhibition above about 50%, passing the limit was not always enough
Target sequence (P63279 whole entry, looked up): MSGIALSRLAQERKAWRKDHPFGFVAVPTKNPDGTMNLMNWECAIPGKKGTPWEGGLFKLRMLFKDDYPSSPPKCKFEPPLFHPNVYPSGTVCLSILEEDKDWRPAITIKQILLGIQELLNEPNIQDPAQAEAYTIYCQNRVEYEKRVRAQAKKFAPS
A number is an active result; – = inactive; · = no result shown. An excerpt weighted towards active compounds, which were near 2.2% of everything screened.

SMILES | Apaf1 inhib | UBC13 polyUb | Rin1-Abl PPI inh | PAD4 FP inh | GSTO1 counter | UBC9 SUMO inh
C=C1N(C)c2cc([N+](=O)[O-])c(N)cc2C1(C)C | – | – | – | – | 36 | –
Nc1cc2nn(-c3ccccc3)nc2cc1Cl | · | · | – | · | · | 78
O=S(=O)(c1ccc(Cl)cc1)N1CCN(Cc2ccc(O)c3ncccc23)CC1 | – | – | – | – | – | –
Cc1cc(/C=C2\SC(=S)NC2=O)c(C)n1C | – | – | – | – | 45.7 | –
Clc1ccc(C2=NNC(=NCc3ccc4c(c3)OCO4)SC2)cc1 | · | · | – | – | – | –
S=C(Nc1ccc2cn[nH]c2c1)Nc1ccc(Cl)cc1Cl | – | – | – | – | – | –
O=[N+]([O-])c1cccc(N/N=C/c2cccc(O)c2O)c1 | – | – | – | – | 34.8 | –
Cc1ccc(C2C(C#N)=C(N)Oc3n[nH]c(-c4ccccc4)c32)o1 (centres undefined) | · | · | – | – | 45.2 | –
Cc1onc(-c2ccccc2)c1C(=O)NCC(=O)Nc1cc(Cl)ccc1Cl | – | – | – | – | · | ·
O=C(OCn1ncc(Br)c(Br)c1=O)c1c(F)cccc1F | · | · | · | 22 | – | –
CCCCCCCCCCCCCCCC[n+]1cccc2ccccc21 | 91.1 | 102.1 | – | – | – | –
COC(=O)CSC1=NS(=O)(=O)c2ccccc21 | – | – | – | – | – | –
C/C(CCN1CCc2nc(-c3ccccc3)c(-c3ccccc3)cc2C1)=N\O[C@H](C)c1cn([C@H](CO)Cc2ccccc2)nn1 | – | – | · | – | – | –
Cc1ccc(/C=N/NC(=O)c2cccc(S(=O)(=O)Nc3cccc(Cl)c3)c2)o1 | – | – | – | – | – | 61.0
CCCNC(=O)C1(C)CCCN(CC(=O)c2ccccc2OC)C1 (centres undefined) | · | · | – | · | · | ·
COc1cccc(NC(=S)Nc2cccc3ccccc23)c1 | 94 | – | – | – | – | –
N#Cc1c(N2CCN(c3ccc(F)cc3)CC2)nc(N)c2c(N)nc3c(c12)CC(=O)N3C1CC1 | · | · | – | · | · | –
O=C(Nc1nnc(-c2ccccc2)o1)c1nc2ccccc2s1 | – | – | – | – | – | 73.9
O=C(c1cccs1)N1C[C@@H](O)[C@H](n2cc(C3CC3)nn2)C[C@@H]1c1ccc(Cl)cc1 | · | · | – | · | · | ·
Oc1ccc(C=Nc2ccc3ncccc3c2)c(O)c1 | 95 | – | · | – | – | 65
BrC(=C\c1ccccc1)/C=N/Nc1nc2ccccc2[nH]1 | – | – | – | – | 37 | –
S=C(Nc1ccc2cn[nH]c2c1)Nc1ccccc1Cl | – | – | – | – | – | 88
COC(=O)CCC(=O)OC1(C)C(=O)C2=CN(CCc3ccccn3)C(c3ccc(OC)cc3)=CC2=C(Br)C1=O (centres undefined) | 73 | – | – | – | 66 | ·
COc1ccccc1N(Cc1cc(=O)[nH]c2ccccc12)C(=O)c1cccc([N+](=O)[O-])c1 | – | – | – | – | 35.5 | –
C=CCNC(=S)Nc1ccc2nsnc2c1 | – | – | – | – | – | 99
SMILES | Apaf1 inhib | UBC13 polyUb | Rin1-Abl PPI inh | PAD4 FP inh | GSTO1 counter | UBC9 SUMO inh
COc1ccc(S(=O)(=O)NNS(=O)(=O)c2ccc(OC)c(OC)c2)cc1OC | · | · | – | · | · | ·
COc1ccc2c(CC(=O)N3CCN(S(=O)(=O)c4ccc(F)cc4)CC3)coc2c1 | – | – | – | – | · | ·
CCc1nn(CCCC(=O)NCc2ccccc2Br)c(=O)c2cc3occc3n12 | 46.4 | – | – | – | – | –
Cc1ccccc1-c1nc(CS(=O)(=O)CC(=O)NCCCN2CC(C)CC(C)C2)c(C)o1 (centres undefined) | – | – | – | – | – | –
COc1cc(CNC(=O)Nc2nnc([C@@H]3C[C@H](O)[C@@H](CO)O3)s2)cc(OC)c1OC | · | · | – | · | · | ·
Cc1ccc(S(=O)(=O)NC(=O)C2(C)CCN2C(=O)CC2CCCCC2)nc1 (centres undefined) | · | · | – | · | · | ·
O=[N+]([O-])c1ccc(N/N=C/c2cccc(O)c2O)c(S(=O)(=O)N2CCOCC2)c1 | – | – | – | – | 46.2 | 50.9
CN1CCN(S(=O)(=O)c2cccc(C(=O)Nc3ccccc3N3CCCCC3)c2)CC1 | – | – | – | – | – | ·
Cc1ccc(C(=O)NCC(=O)NCC(c2cccs2)N(C)C)cc1C (centres undefined) | – | – | – | – | · | ·
CCCN(CC(=O)Nc1ccccc1OC)C(=O)CN1C(=O)NC(C)(C)C1=O | · | · | – | · | · | ·
CC(C)c1onc(C(=O)N(C)Cc2ccccc2)c1[N+](=O)[O-] | – | – | – | – | – | –
COC(=O)CCC(=O)OC1(C)C(=O)C=C2C=C(C3CC3)N(Cc3ccccc3)C=C2C1=O (centres undefined) | 42.2 | – | – | – | – | –
O=C(COc1cccc(Br)c1)N/N=C/c1ccc2c(c1)OCCO2 | · | · | – | · | · | ·
Cc1nc2ccccc2c(=O)n1/N=C/c1ccc2ccccc2c1O | – | – | – | – | 66.8 | –
COc1ccc(N(C)C(=O)C2CCCN2S(=O)(=O)c2cccc3nsnc23)c(OC)c1 (centres undefined) | – | – | – | – | – | –
CCCCOc1ccc(/C=C/C(=O)Nc2ccc(C(N)=O)cc2)cc1 | – | – | – | – | – | 50.9
CCOc1ccc(/C=C2\CCCc3c2nc2ccccc2c3C(=O)O)cc1OC | – | – | – | 26.8 | – | –
O=C(c1ccco1)[C@@H]1[C@@H]2C(=O)N(c3ccccc3)C(=O)[C@@H]2C2c3ccccc3C=CN21 (some centres undefined) | 85.6 | – | – | – | 36.7 | –
Cc1ccnc(NS(=O)(=O)c2ccc(NC(=O)c3ccc([N+](=O)[O-])s3)cc2)n1 | – | – | – | – | 37 | –
CCCCOC(=O)CSC1=C(C#N)C(c2ccccc2OCC)C(C#N)C(=O)N1 (centres undefined) | – | – | – | – | – | –
Cc1ccc(C(C)C)c(OCC(O)CNC2CCCC2)c1 (centres undefined) | – | – | – | – | – | –
COc1ccc(CNCC(O)(c2ccc(Cl)cc2)c2ccc(Cl)cc2)cc1OC | 42.3 | – | – | – | – | –
C[C@@H]1CN[C@H](CCO)/C1=C\c1ccccc1 | · | · | – | · | · | ·
c1ccc2c(c1)nnn1c3ccccc3nc21 | – | – | · | – | – | –

Screening results deposited in PubChem BioAssay by several laboratories.
